Test results as given in article PMC7126014 (Fitoterapia, 2010).

How the values were obtained:
MA104 cells = assay: Cytotoxicity by microscopical cell morphology evaluation; assay type: cell-based; conditions: mean of three independent experiments
Method in brief: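 Toxicity to MA104 cells was scored by microscopic assessment of cell morphology. Cells were grown in 199 medium with 10% fetal bovine serum and antibiotics at 37 °C in humidified 5% CO2. Test compound was dissolved in 1% DMSO in 199 medium and filtered at 0.22 μm. CC50 was estimated by linear regression of concentration–effect curves, as the mean of three independent experiments.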

[1] = tested on: human rotavirus (Wa-1 strain); assay: Antirotavirus activity by cytopathic effect; assay type: cell-based; conditions: for IC50: human rotavirus, NA = no antiviral activity; for antiviral (antirotavirus) activity in words: non-cytotoxic concentrations
Method in brief: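 MA104 cells grown in 199 medium with 10% fetal bovine serum, penicillin G, streptomycin and amphotericin B at 37 °C, 5% CO2, were infected with human rotavirus Wa-1, which had been propagated in MA104 cells with trypsin (5 μg/ml) and titred as TCID50/ml. Test compound was dissolved in 1% DMSO in 199 medium and filter-sterilised. Read-out was cytopathic-effect inhibition. IC50 came from linear regression of concentration–effect curves, as the mean of three independent experiments.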

rotavirus = rotavirus infection in vitro; cited from earlier work

Compound | CC50 (MA104 cells; flavonols (Table 1)) | IC50 ([1]; flavonols (Table 1)) | antiviral (antirotavirus) activity in words [1] | further results
COc1ccc2oc(-c3ccccc3)c(O)c(=O)c2c1 [compound 29] | 29.1 µM | – | – | –
COc1ccc(-c2oc3cc(OC)ccc3c(=O)c2O)cc1 [compound 33] | 26.2 µM | 6.37 µM | – | –
CCOc1ccc(-c2oc3ccccc3c(=O)c2O)cc1OCC [compound 18] | 47.8 µM | 7.97 µM | promising antiviral activity | –
COc1ccc(-c2oc3cc(OC)ccc3c(=O)c2O)c(OC)c1 [compound 34] | 47.4 µM | 11.8 µM | – | –
CCOc1ccccc1-c1oc2ccccc2c(=O)c1O [compound 15] | 111 µM | – | – | –
CCOc1cccc(-c2oc3cc(OCC)ccc3c(=O)c2O)c1 [compound 37] | 47.8 µM | 7.97 µM | antiviral activity was detected | –
CCCCOc1ccc(-c2oc3ccccc3c(=O)c2O)cc1OCCCC [compound 25] | 40.8 µM | 6.8 µM | higher activity | –
COc1ccc(-c2oc3ccc(OC)cc3c(=O)c2O)cc1 [compound 32] | 105 µM | 17.4 µM | – | –
COc1ccc(-c2oc3ccccc3c(=O)c2O)cc1 [compound 7] | 29.1 µM | – | antiviral action was not observed | –
COc1cc(-c2oc3ccccc3c(=O)c2O)cc(OC)c1OC [compound 11] | 47.5 µM | 11.9 µM | – | –
CCc1ccc(-c2oc3ccccc3c(=O)c2O)cc1 [compound 21] | 14.7 µM | 3.64 µM | Antiviral activity was provided | –
COc1ccc(-c2oc3ccccc3c(=O)c2O)c(OC)c1 [compound 9] | 52.3 µM | 26.2 µM | – | –
O=c1c(O)c(-c2cccc(O)c2)oc2ccccc12 [compound 2] | 61.4 µM | 27.5 µM | – | –
O=c1c(O)c(-c2cc(O)ccc2O)oc2ccccc12 [compound 5] | 57.7 µM | – | did not grant antiviral activity | –
COc1ccc(-c2cc(=O)c3cc(OCc4ccccc4)ccc3o2)cc1 [compound 48] | – | – | antiviral activity was not shown | CC50 (MA104 cells; flavones (Table 2)): 21.8 µM
CCOc1ccc(OCC)c(-c2oc3ccccc3c(=O)c2O)c1 [compound 17] | 23.9 µM | 12 µM | – | –
CCCCOc1ccc(-c2oc3ccccc3c(=O)c2O)cc1 [compound 24] | 201 µM | 40.6 µM | – | –
O=c1c(OS(=O)(=O)O)c(-c2ccc(O)c(O)c2)oc2cc(O)cc(O)c12 [compound 47] | – | – | conferred an antiviral activity | CC50 (MA104 cells; flavones (Table 2)): 40.9 µM; IC50 ([1]; flavones (Table 2)): 10.2 µM
COc1ccc(-c2oc3ccccc3c(=O)c2O)cc1OC [compound 10] | 52.3 µM | 13.1 µM | – | –

Compound | CC50 (MA104 cells; flavonols (Table 1)) | IC50 ([1]; flavonols (Table 1)) | antiviral (antirotavirus) activity in words [1] | further results
COc1cc(-c2oc3c(OC)c(OC)cc(O)c3c(=O)c2OC)ccc1O [compound 59] | – | – | – | CC50 (MA104 cells; flavones (Table 2)): 41.7 µM; IC50 ([1]; flavones (Table 2)): 6.95 µM
O=c1c(O)c(-c2ccccc2O)oc2ccccc12 [compound 1] | 61.4 µM | – | did not grant antiviral activity | –
COc1ccc(-c2cc(=O)c3c(O)cc(OC)cc3o2)cc1 [compound 50] | – | – | – | CC50 (MA104 cells; flavones (Table 2)): 52.4 µM; IC50 ([1]; flavones (Table 2)): 13.1 µM
O=c1c(O)c(-c2ccc(O)c(O)c2)oc2ccccc12 [compound 4] | 57.7 µM | 14.4 µM | – | –
COc1ccc(-c2cc(=O)c3c(O)c(OC)c(OC)c(OC)c3o2)cc1 [compound 51] | – | – | – | CC50 (MA104 cells; flavones (Table 2)): 43.6 µM; IC50 ([1]; flavones (Table 2)): 7.26 µM
COc1ccc(-c2cc(=O)c3c(OC)c(OC)c(OC)cc3o2)cc1OC [compound 54] | – | – | – | CC50 (MA104 cells; flavones (Table 2)): 41.9 µM; IC50 ([1]; flavones (Table 2)): 6.98 µM
CCOc1ccc(-c2oc3cc(OCC)ccc3c(=O)c2O)cc1 [compound 36] | 47.8 µM | 12 µM | antiviral activity was detected | –
COc1ccc(-c2oc3cccc(OC)c3c(=O)c2O)cc1 [compound 31] | 26.2 µM | 4.69 µM | – | –
COc1c(OC)c(O)c2c(=O)cc(-c3ccc(O)cc3)oc2c1OC [compound 40] | – | – | – | CC50 (MA104 cells; flavones (Table 2)): 22.7 µM; IC50 ([1]; flavones (Table 2)): 7.56 µM
quercetrin [compound 46] | – | – | did not provide antiviral activity | CC50 (MA104 cells; flavones (Table 2)): 27.2 µM
COc1ccc(-c2oc3c(OC)c(OC)c(OC)c(O)c3c(=O)c2OC)cc1O [compound 60] | – | – | – | CC50 (MA104 cells; flavones (Table 2)): 77.2 µM; IC50 ([1]; flavones (Table 2)): 77.2 µM
COc1ccc(-c2oc3c(OC)c(OC)c(OC)c(OC)c3c(=O)c2OC)cc1OC [compound 57] | – | – | weak antirotavirus activity | CC50 (MA104 cells; flavones (Table 2)): 36.1 µM; IC50 ([1]; flavones (Table 2)): 18 µM
COc1ccc2c(=O)c(O)c(-c3ccccc3)oc2c1 [compound 30] | 29.1 µM | – | – | –
COc1ccc([C@@H]2CC(=O)c3c(O)cc(O[C@@H]4O[C@H](CO[C@@H]5O[C@@H](C)[C@H](O)[C@@H](O)[C@H]5O)[C@@H](O)[C@H](O)[C@H]4O)cc3O2)cc1O [hesperidin] | – | – | – | IC50 (rotavirus): 10 µM
COc1ccc(-c2cc(=O)c3c(OC)c(OC)c(OC)c(OC)c3o2)cc1OC [compound 55] | – | – | antiviral effect was not shown | CC50 (MA104 cells; flavones (Table 2)): 38.8 µM
O=c1c(O)c(-c2ccccc2OCc2ccccc2)oc2ccccc12 [compound 19] | 45.3 µM | 7.55 µM | considerable antirotavirus action | –
O=c1c(O)c(-c2ccccc2)oc2cc(O)ccc12 [compound 27] | 61.4 µM | 15.7 µM | – | –
O=c1c(O)c(-c2ccc(OCc3ccccc3)cc2)oc2ccccc12 [compound 13] | 22.7 µM | 3.78 µM | considerable antirotavirus action | –
COc1c(-c2ccc(O)c(O)c2)oc2cc(O)cc(O)c2c1=O [compound 43] | – | – | conferred an antiviral activity | CC50 (MA104 cells; flavones (Table 2)): 49.3 µM; IC50 ([1]; flavones (Table 2)): 12.3 µM

Compound | CC50 (MA104 cells; flavonols (Table 1)) | IC50 ([1]; flavonols (Table 1)) | antiviral (antirotavirus) activity in words [1] | further results
O=c1c(O)c(-c2ccc(O)cc2)oc2ccccc12 [compound 3] | 61.4 µM | – | did not grant antiviral activity | –
CCOc1ccc(-c2oc3ccccc3c(=O)c2O)c(OCC)c1 [compound 16] | 47.8 µM | – | – | –
COc1ccc(-c2cc(=O)c3c(O)c(OC)c(OC)cc3o2)cc1 [compound 52] | – | – | – | CC50 (MA104 cells; flavones (Table 2)): 23.8 µM; IC50 ([1]; flavones (Table 2)): 15.6 µM
O=c1c(O)c(-c2ccc(OCc3ccccc3)cc2)oc2cc(OCc3ccccc3)ccc12 [compound 39] | 69.3 µM | 17.3 µM | Antiviral activity was provided | –
CCOc1cccc(-c2oc3ccccc3c(=O)c2O)c1 [compound 14] | 111 µM | – | – | –
COc1ccc(-c2cc(=O)c3c(O)cc(O[C@@H]4O[C@H](CO[C@@H]5O[C@@H](C)[C@H](O)[C@@H](O)[C@H]5O)[C@@H](O)[C@H](O)[C@H]4O)cc3o2)cc1O [dosmin] | – | – | – | IC50 (rotavirus): 10 µM
O=c1c(O)c(-c2ccc(O)c(O)c2)oc2cc(O)cc(O)c12 [compound 28] | 103 µM | – | antiviral activity was not observed | –
COc1ccc(-c2cc(=O)c3c(OC)c(OC)c(OC)c(OC)c3o2)cc1 [compound 49] | – | – | – | CC50 (MA104 cells; flavones (Table 2)): 168 µM; IC50 ([1]; flavones (Table 2)): 28.2 µM
CCOc1ccc2c(=O)c(O)c(-c3ccccc3)oc2c1 [compound 35] | 111 µM | – | – | –
CCCCOc1ccc(-c2oc3ccccc3c(=O)c2O)c(OCCCC)c1 [compound 26] | 40.8 µM | 10.2 µM | – | –
O=c1c(O)c(-c2cc(O)c(O)c(O)c2)oc2ccccc12 [compound 6] | 27.2 µM | 18.2 µM | – | –
COc1ccc(-c2oc3ccccc3c(=O)c2O)c(OC)c1OC [compound 12] | 23.8 µM | 6.09 µM | – | –
CCCCOc1cccc(-c2oc3ccccc3c(=O)c2O)c1 [compound 22] | 25.1 µM | 6.12 µM | – | –
C[C@@H]1O[C@@H](Oc2c(-c3ccc(O)c(O)c3)oc3cc(O)cc(O)c3c2=O)[C@H](O)[C@H](O)[C@H]1O [compound 44] | – | – | did not provide antiviral activity | CC50 (MA104 cells; flavones (Table 2)): 69.6 µM
C[C@@H]1O[C@@H](OC[C@H]2O[C@@H](Oc3c(-c4ccc(O)c(O)c4)oc4cc(O)cc(O)c4c3=O)[C@H](O)[C@@H](O)[C@@H]2O)[C@H](O)[C@H](O)[C@H]1O [compound 45, rutin] | – | – | did not provide antiviral activity | inhibitory effect on rotavirus infection in words (rotavirus): low inhibitory effect
CCCCOc1ccccc1-c1oc2ccccc2c(=O)c1O [compound 23] | 302 µM | 75.4 µM | – | –
COc1ccccc1-c1oc2ccccc2c(=O)c1O [compound 8] | 44.7 µM | – | antiviral action was not observed | –
CCCCOc1ccc2c(=O)c(O)c(-c3ccccc3)oc2c1 [compound 38] | 50.3 µM | 8.38 µM | Antiviral activity was provided | –
